Source: publication PMC2174336 (The Journal of Cell Biology, 2001)
Bridges are numbered along the chain shown (N, C = ends). Where no end group is shown, it is not given here.

Legend:
β2 integrin = experiment: LLG-C4-GST binding to integrin immunocaptured with β2 subunit antibody 2E7; details: β2 subunit antibody 2E7 used for immunocapture
In short: (§1)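 Integrins from buffy-coat lysate in 1% octylglucoside/1 mM MnCl2/TBS were captured for 2 h at 4°C on wells coated with subunit antibodies (MEM170, OKM1 or 2E7), then washed five times. Peptide–GST fusion or GST (10 μg/ml; 2 μg/well per legend) bound 1 h in 25 mM octylglucoside/TBS/1 mM MnCl2, ± EDTA. Detection by Eu3+-chelate-labelled anti-GST antibody fluorescence. Repeated three times.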

αM subunit I domain = experiment: LLG-C4-GST binding to purified αM subunit I domain; details: LLG-C4-GST 10 μg/ml; for inhibition of LLG-C4-GST binding to the I domain: peptide 100 μM, triplicate wells
In short: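 The αM I domain was expressed as a GST fusion in E. coli, purified on glutathione beads and released by thrombin cleavage; it was then coated on wells. Peptide–GST fusion or GST at the indicated concentrations (10 μg/ml in methods) was incubated 1 h in 25 mM octylglucoside/TBS/1 mM MnCl2. Bound protein was detected with Eu3+-labelled anti-GST antibodies. Triplicate wells, three experiments.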

[1] = tested on: αXβ2 integrin–transfected L cells; experiment: Binding of αXβ2 integrin-transfected L cells to LLG-C4-GST; type: cell-based, mouse; details: three experiments in triplicate wells
In short: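 αXβ2-transfected mouse L cells were incubated in wells coated with peptide–GST fusion or GST (2 μg/well, BSA-blocked), 60 min at 37°C, 10^5 cells/well. The β2-blocking antibody 7E4 or EDTA served as competitors. After PBS washing, bound cells were read by phosphatase assay and given as percentage adhesion. Triplicate wells; three experiments.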

THP-1 cells [2] = experiment: Inhibition of THP-1 cell adhesion to LLG-C4-GST or LLG-C4 substratum; type: cell-based
In short: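 THP-1 cells were mixed in suspension with test peptides at the indicated final concentrations, or with 2.5 mM EDTA. They were then incubated 60 min in wells coated with peptide–GST fusion. Unbound cells were removed by PBS washing and bound cells quantitated by phosphatase assay. Mean of triplicate wells; repeated in two further experiments.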

αMβ2 integrin [3] = experiment: LLG-C4-GST binding to immunocaptured αMβ2 integrin; details: integrin immunocaptured with MEM170 or OKM1
In short: as §1

THP-1 cells [4] = experiment: THP-1 adhesion to A2 domain-deleted von Willebrand factor; type: cell-based; details: phosphatase assay; triplicate wells
In short: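 Wild-type or A2-domain-deleted recombinant von Willebrand factor was captured on wells coated with anti-von Willebrand factor antibody D′-D3. THP-1 cells were incubated with competitor peptides at the stated concentrations. Bound cells were read by phosphatase assay, expressed relative to wild-type von Willebrand factor binding (100%). Triplicate wells; similar in two further experiments.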

T cells = experiment: T cell binding to TNF-α-stimulated Eahy926 endothelial cell monolayer; type: cell-based; details: peptide 50 μM; 45 min; phosphatase assay; triplicate wells
In short: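 Eahy926 endothelial cells were seeded at 5×10^4/well, grown 3 d, then stimulated 16 h with TNF-α (10 ng/ml). Blood T cells were isolated by Ficoll-Hypaque and nylon wool. T cells (1.5×10^5/well) were bound 30 min at 4°C then 15 min at 37°C, with test or control peptide at 50 μM. Unbound cells were removed by immersing the plate in PBS. Phosphatase assay; triplicate wells.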

THP-1 cells [5] = experiment: THP-1 cell adhesion to von Willebrand factor; type: cell-based; details: data not shown
In short: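 THP-1 cells were incubated 60 min at 37°C in wells coated with von Willebrand factor or fibronectin (2 μg per well, BSA-blocked), with test peptides at the indicated concentrations. Unbound cells were washed off with PBS and bound cells read by phosphatase assay. Triplicate wells.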

THP-1 cells [6] = experiment: THP-1 cell adhesion to immobilized peptides or GST fusion proteins; type: cell-based; details: 60 min; for THP-1 cell binding to substance coated on microtiter wells: phorbol ester–activated THP-1 cells, phosphatase assay
In short: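 Proteins or synthetic peptides coated at 2 μg per well in TBS unless indicated; polymerised peptide made with 0.25% final glutaraldehyde. Wells blocked with 5% BSA and washed with PBS. Cells were preactivated for 30 min at room temperature in serum-free medium with 50 nM phorbol dibutyrate or 200 μM activating peptide. Then 10^5 cells/well were incubated 60 min at 37°C. Bound cells were read by cellular phosphatase assay.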

Jurkat cells = experiment: Jurkat cell adhesion to ICAM-1-Fc; type: cell-based
THP-1 cells [7] = experiment: THP-1 cell migration on fibrinogen-coated Transwell filters; type: cell-based; details: 200 μM; 8-μm Transwell; 10% serum; 18 h; n = 6
In short: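 Both faces of 8-μm-pore Transwell filters were coated with fibrinogen or peptide–GST fusion (40 μg/ml; GST control) and blocked with 5% BSA. THP-1 cells (5×10^4) were placed in the upper chamber in 10% serum medium, ± test peptides at 200 μM; the lower chamber held the same medium. After 18 h at 37°C, filters were methanol-fixed and stained with 0.1% toluidine blue. Cells on the lower surface were counted microscopically.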

αMβ2 integrin [8] = experiment: Phage binding to purified αMβ2 integrin; details: phage-displayed peptide; data not shown
[9] = target: β2 integrins of THP-1 cells (adhesion to LLG-C4 substrata)
[10] = target: β2 integrins of THP-1 cells (adhesion to LLG-C4 substrata); remark: listed apart in the source

O=C(O)CN(CCN(CC(=O)O)CC(=O)O)CC(=O)O [EDTA]
effect of EDTA on LLG-C4-GST binding to integrin captured with 2E7 (β2 integrin): only partially inhibited | effect of EDTA on LLG-C4-GST binding to the I domain (αM subunit I domain; EDTA 2.5 mM): blocked the binding | binding of αXβ2-transfected L cells to LLG-C4-GST, effect of competitor [1]: inhibited | effect of EDTA on THP-1 binding to LLG-C4-GST (THP-1 cells [2]; EDTA 2.5 mM, phorbol ester–activated cells): abolished the binding | effect of EDTA on LLG-C4-GST binding to αMβ2 integrin (αMβ2 integrin [3]): inhibited the binding

ACDCRGDCFCG (also: bicyclic or more (positions not given here)) [RGD-4C]
effect on THP-1 adhesion to the A2-deleted von Willebrand factor (THP-1 cells [4]): blocked | effect on T cell binding to TNF-α–stimulated endothelial cells (T cells): no effect

CAAGC (disulfide)
competition of THP-1 cell adhesion on LLG-C4-GST (in words) (THP-1 cells [2]; LLG-C4-GST substratum): only a weak competitor

CLLGC (disulfide)
concentrations at which THP-1 cell adhesion on LLG-C4-GST was readily inhibited (THP-1 cells [2]; LLG-C4-GST substratum, phosphatase assay): ≥ 1 mM | inhibition of THP-1 binding to von Willebrand factor at 500 μM (THP-1 cells [5]): inhibited

CPCFLLGCC (also: bicyclic or more (positions not given here)) [C(1-9;3-8)]
THP-1 cell binding to peptide cross-linked with glutaraldehyde (THP-1 cells [6]; peptide coated in presence of glutaraldehyde, 10^5 cells per well): inactive even after the cross-linking | THP-1 cell binding to substance coated on microtiter wells (THP-1 cells [6]): failed to bind | inhibition of Jurkat cell adhesion to ICAM-1-Fc (in words) (Jurkat cells): severalfold less active and had hardly any effect | fold less active than C(1-8;3-9), THP-1 cell adhesion on LLG-C4-GST (THP-1 cells [2]; relative to C(1-8;3-9)): 20 fold | effect on THP-1 cell migration on fibrinogen (THP-1 cells [7]): inhibited only partially

CPCFLLGCC (also: bicyclic or more (positions not given here)) [LLG-C4]
affinity to αMβ2 in phage-binding experiments in comparison to the other clones (αMβ2 integrin [8]): higher affinity | THP-1 cell binding to substance coated on microtiter wells (THP-1 cells [6]): bound strongly

CPCFLLGCC [LLG-C4 (1)]
inhibition of LLG-C4-GST binding to the I domain (αM subunit I domain): blocked

CPCFLLGCC [LLG-C4 (2)]
inhibition of LLG-C4-GST binding to the I domain (αM subunit I domain): did not inhibit

B1: CLLGC peptide (peptide)
peptide: CLLGC
modifications: also: cyclic, type of ring not given here
inhibition of THP-1 cell adhesion on LLG-C4-GST (blocks m22 with m1) [9]: > 1 mM

B2: C(1-8;3-9) peptide (peptide)
peptide: CPCFLLGCC
modifications: disulfide 1-8, 3-9
IC50 of inhibition of THP-1 cell adhesion on LLG-C4-GST (blocks m22 with m1) [10]: 20 µM
